Data reported in ChEMBL document CHEMBL5543129, “Peptide Inhibitor Targeting the Extraterminal Domain in BRD4 Potently Suppresses Breast Cancer Both In Vitro and In Vivo” (J Med Chem, 2024).
Active and inactive are the calls of the source. No cut-off for these calls is given here. Square brackets hold non-standard residues; d marks the D form. Peptide text beside a SMILES is read from it. Hyp = O=C(O)[C@@H]1C[C@@H](O)CN1; Ahx = NCCCCCC(=O)O

What was measured:
[1] = test system: MDA-MB-231; assay: Inhibition of cell migration in human MDA-MB-231 cells at 10 uM incubated for 24 hrs in presence of JMJD6 inhibitor by inverted microscopic analysis; assay type: functional, cell-based
Outline: (§1)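 Cells are seeded at 5 × 10^5/well and scratched at 80–90% confluence. They are kept in serum-free medium with peptide (10 μM); partner agents are JQ1 5 μM, iJMJD6 10 μM, or ICI 2.5 μM. Wound area is imaged by inverted microscope at 0 and 12 or 24 h. Wound closure % = (A0−A1)/A0 × 100. Three biological repeats.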

[2] = test system: MCF7; assay: Antitumor activity against human MCF7 cells xenografted in BALB/c nude mouse assessed as reduction in tumor volume at 12.5 mg/kg, ip administered every 2 days in presence of 50 mg/kg JQ1; assay type: functional, organism-based
Outline: (§2)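 Female BALB/c nude mice given 5 × 10^6 cells sc (MCF7 mice with E2 10^-2 M every 2 days), randomised at ~50 mm3. Peptide 12.5 mg/kg ip (saline) every 2 days, plus JQ1 50 mg/kg ip (DMSO/10% HPBCD 1:10) every 2 days or iJMJD6 12.5 mg/kg ip (DMSO/PBS 1:20). Caliper volume every 2 days; tumours weighed at the end.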

[3] = Toxicity in BALB/c mouse xenografted with human MCF7 cells assessed as change in lung weight at 12.5 mg/kg, ip administered every 2 days in presence of 50 mg/kg JQ1; assay type: organism-based; details: in vivo, 48 h
[4] = test system: MDA-MB-231; assay: Downregulation of […] gene expression in human MDA-MB-231 cells at 10 uM incubated for 6 hrs by RT-qPCR analysis; assay type: functional, cell-based
Outline: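 Cells treated with peptide (10 μM) for 6 h; c-Myc, N-myc and CCND1 mRNA measured by RT-qPCR. Three biological repeats.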

[5] = test system: T47D; assay: Inhibition of colony formation in human T47D cells at 10 uM incubated for 2 weeks in presence of fulvestrant by crystal violet staining based assay; assay type: functional, cell-based
Outline: (§3)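 Cells are seeded at 1 × 10^3/well and treated with peptide (10 μM) for 2 weeks, alone or with JQ1 5 μM, iJMJD6 10 μM, ICI 2.5 μM, or tamoxifen 3 μM (tamoxifen-resistant lines). Colonies are stained with crystal violet, dissolved in 10% acetic acid, and read at 590 nm. Three biological repeats.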

[6] = test system: MDA-MB-231; assay: Inhibition of cell migration in human MDA-MB-231 cells at 10 uM incubated for 12 hrs in presence of 5 uM JQ1 by inverted microscopic assay; assay type: functional, cell-based; outline: as §1
[7] = test system: MCF7; assay: Inhibition of colony formation in human MCF7 cells at 10 uM incubated for 2 weeks in presence of JMJD6 inhibitor by crystal violet staining based assay; assay type: functional, cell-based; outline: as §3
[8] = test system: T47D; assay: Inhibition of colony formation in human T47D cells at 10 uM incubated for 2 weeks in presence of tamoxifen by crystal violet staining based assay; assay type: functional, cell-based; outline: as §3
[9] = Toxicity in BALB/c mouse xenografted with human MCF7 cells assessed as change in lung morphology at 12.5 mg/kg, ip administered every 2 days in presence of 50 mg/kg JQ1; assay type: organism-based; details: in vivo, 48 h
[10] = test system: Mus musculus; assay: Downregulation of JMJD6 mRNA expression in BALB/c mouse tumor xenografted with human MDA-MB-231 cells at 25 mg/kg, ip administered every 2 days by RT-qPCR analysis; assay type: functional, organism-based
[11] = test system: MDA-MB-231; assay: Antitumor activity against human MDA-MB-231 cells xenografted in BALB/c nude mouse assessed as reduction in tumor growth at 25 mg/kg, ip administered every 2 days; assay type: functional, organism-based
Outline: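 Female BALB/c nude mice, 4–6 wk, given 5 × 10^6 cells in PBS subcutaneously; MCF7 mice also had E2 (10^-2 M) brushed on the neck every 2 days. Randomised at ~50 mm3. Peptide in 0.9% saline, 25 mg/kg ip every 2 days. Caliper volume (1/2 × L × W²) every 2 days.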

[12] = test system: MDA-MB-231; assay: Antitumor activity against human MDA-MB-231 cells xenografted in BALB/c nude mouse assessed as reduction in tumor weight at 12.5 mg/kg, ip administered every 2 days in presence of 50 mg/kg JQ1; assay type: functional, organism-based; outline: as §2
[13] = test system: MDA-MB-231; assay: Antitumor activity against human MDA-MB-231 cells xenografted in BALB/c nude mouse assessed as reduction in tumor volume at 12.5 mg/kg, ip administered every 2 days in presence of 50 mg/kg JQ1; assay type: functional, organism-based; outline: as §2
[14] = Downregulation of […] protein expression in human MCF7 cells assessed as fold change in remaining c-Myc level at 10 uM incubated for 24 hrs by immunoblotting analysis (reference value: 1); assay type: functional
Outline: (§4)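 Cells treated with peptide (10 μM) for 24 h. Lysates in Tris/NaCl/EDTA/1% Triton X-100, run on 10% SDS-PAGE and immunoblotted with ECL detection. β-actin as loading control. Three repeats, quantified against untreated cells.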

[15] = test system: MCF7; assay: Antitumor activity against human MCF7 cells xenografted in BALB/c nude mouse assessed as reduction in tumor volume at 12.5 mg/kg, ip administered every 2 days in presence of 12.5 mg/kg JMJD6 inhibitor; assay type: functional, organism-based; outline: as §2
[16] = Toxicity in BALB/c mouse xenografted with human MCF7 cells assessed as change in kidney morphology at 12.5 mg/kg, ip administered every 2 days in presence of 50 mg/kg JQ1; assay type: organism-based; details: in vivo, 48 h
[17] = test system: T47D; assay: Inhibition of colony formation in human T47D cells at 10 uM incubated for 2 weeks in presence of JMJD6 inhibitor by crystal violet staining based assay; assay type: functional, cell-based; outline: as §3
[18] = Toxicity in BALB/c mouse xenografted with human MCF7 cells assessed as change body weight at 12.5 mg/kg, ip administered every 2 days in presence of 50 mg/kg JQ1; assay type: organism-based; details: in vivo, 48 h
[19] = Toxicity in BALB/c mouse xenografted with human MCF7 cells assessed as change in liver weight at 12.5 mg/kg, ip administered every 2 days in presence of 50 mg/kg JQ1; assay type: organism-based; details: in vivo, 48 h
[20] = test system: Mus musculus; assay: Downregulation of BRD4 mRNA expression in BALB/c mouse tumor xenografted with human MDA-MB-231 cells at 25 mg/kg, ip administered every 2 days by RT-qPCR analysis; assay type: functional, organism-based
[21] = Toxicity in BALB/c mouse xenografted with human MCF7 cells assessed as change in heart morphology at 12.5 mg/kg, ip administered every 2 days in presence of 50 mg/kg JQ1; assay type: organism-based; details: in vivo, 48 h
[22] = test system: Mus musculus; assay: Downregulation of BRD4 mRNA expression in BALB/c mouse tumor xenografted with human MCF7 cells at 25 mg/kg, ip administered every 2 days by RT-qPCR analysis; assay type: functional, organism-based
[23] = Downregulation of CCND1 protein expression in human MCF7 cells assessed as fold change in remaining CCND1 level at 10 uM incubated for 24 hrs by immunoblotting analysis (reference value: 1); assay type: functional; outline: as §4
[24] = test system: MDA-MB-231; assay: Inhibition of cell migration in human MDA-MB-231 cells at 10 uM incubated for 12 hrs by inverted microscopic assay; assay type: functional, cell-based; outline: as §1

With CC[C@H](C)[C@H](NC(=O)[C@H](Cc1ccc(O)cc1)NC(=O)[C@@H]1C[C@@H](O)CN1C(=O)[C@H](C)NC(=O)[C@@H](NC(=O)CCCCCNC(=O)[C@H](CCC(=O)O)NC(=O)CNC(=O)[C@H](CS)NC(=O)[C@H](CCCCN)NC(=O)[C@H](Cc1ccccc1)NC(=O)[C@H](CCCCN)NC(=O)[C@H](CCC(N)=O)NC(=O)[C@H](CC(N)=O)NC(=O)[C@H](CCCNC(=N)N)NC(=O)[C@H](CCCNC(=N)N)NC(=O)[C@H](CCCNC(=N)N)NC(=O)[C@H](CCCNC(=N)N)NC(=O)[C@H](CCC(N)=O)NC(=O)[C@H](CCCNC(=N)N)NC(=O)[C@H](CCCNC(=N)N)NC(=O)[C@H](CCCCN)NC(=O)[C@H](CCCCN)NC(=O)[C@H](CCCNC(=N)N)NC(=O)CNC(=O)[C@@H](N)Cc1ccc(O)cc1)[C@@H](C)CC)C(=O)O (H-YGRKKRRQRRRRNQKFKCGE[Ahx]IA[Hyp]YI-OH) as the compound, how does the inhibition [1] read?
Its inhibition is “Active”.

What about the Activity [2] of the same compound?
The Activity was “Active”.

What about the Activity [3] of the same compound?
Its Activity is “Non-Toxic”.

And the Activity [4]?
Its Activity is “Active”.

And the inhibition [5]?
The inhibition was “Active”.

And the inhibition [6]?
The inhibition was “Active”.

What about the inhibition [7] of the same compound?
Its inhibition is “Active”.

And the inhibition [8]?
Its inhibition is “Active”.

And the Activity [9]?
Its Activity is “Non-Toxic”.

And the Activity [10]?
The Activity was “inactive”.

What about the Activity [11] of the same compound?
Its Activity is “Active”.

And the Activity [12]?
The Activity was “Active”.

What about the Activity [13] of the same compound?
The Activity was “Active”.

What about the “fold change (FC)” value [14] of the same compound?
Its value is 0.53.

What about the Activity [15] of the same compound?
The Activity was “Active”.

And the Activity [16]?
The Activity was “Non-Toxic”.

And the inhibition [17]?
Its inhibition is “Active”.

What about the Activity [18] of the same compound?
Its Activity is “Non-Toxic”.

What about the Activity [19] of the same compound?
The Activity was “Non-Toxic”.

What about the Activity [20] of the same compound?
Its Activity is “inactive”.

What about the Activity [21] of the same compound?
Its Activity is “Non-Toxic”.

What about the Activity [22] of the same compound?
Its Activity is “inactive”.

And the “fold change (FC)” value [23]?
The value was 0.58.

And the inhibition [24]?
The inhibition was “Active”.

Which results are given for H-YGRKKRRQRRRRNQKFKCGE-OH?
inhibition [1]: Active; Activity [2]: Active; Activity [3]: Non-Toxic; Activity [4]: Active; inhibition [5]: Active; inhibition [6]: Active; inhibition [7]: Active; inhibition [8]: Active; Activity [9]: Non-Toxic; Activity [10]: inactive; Activity [11]: Active; Activity [12]: Active; Activity [13]: Active; fold change (FC) [14]: 0.45; Activity [15]: Active; Activity [16]: Non-Toxic; inhibition [17]: Active; Activity [18]: Non-Toxic; Activity [19]: Non-Toxic; Activity [20]: inactive; Activity [21]: Non-Toxic; Activity [22]: inactive; fold change (FC) [23]: 0.68; inhibition [24]: Active
